Data taken from ChEMBL document CHEMBL1123389, “3-Hydroxy-3-methylglutaryl-coenzyme A reductase inhibitors. 2. Structural modification of 7-(substituted aryl)-3,5-dihydroxy-6-heptenoic acids and their lactone derivatives” (J Med Chem, 1986).

Legend:
[1] = molecular target: T1, 3-hydroxy-3-methylglutaryl-coenzyme A reductase (Rattus norvegicus, UniProt P51639); experiment: Inhibition of solubilized, partially purified rat liver HMG-CoA reductase
T1 sequence (P51639 whole entry): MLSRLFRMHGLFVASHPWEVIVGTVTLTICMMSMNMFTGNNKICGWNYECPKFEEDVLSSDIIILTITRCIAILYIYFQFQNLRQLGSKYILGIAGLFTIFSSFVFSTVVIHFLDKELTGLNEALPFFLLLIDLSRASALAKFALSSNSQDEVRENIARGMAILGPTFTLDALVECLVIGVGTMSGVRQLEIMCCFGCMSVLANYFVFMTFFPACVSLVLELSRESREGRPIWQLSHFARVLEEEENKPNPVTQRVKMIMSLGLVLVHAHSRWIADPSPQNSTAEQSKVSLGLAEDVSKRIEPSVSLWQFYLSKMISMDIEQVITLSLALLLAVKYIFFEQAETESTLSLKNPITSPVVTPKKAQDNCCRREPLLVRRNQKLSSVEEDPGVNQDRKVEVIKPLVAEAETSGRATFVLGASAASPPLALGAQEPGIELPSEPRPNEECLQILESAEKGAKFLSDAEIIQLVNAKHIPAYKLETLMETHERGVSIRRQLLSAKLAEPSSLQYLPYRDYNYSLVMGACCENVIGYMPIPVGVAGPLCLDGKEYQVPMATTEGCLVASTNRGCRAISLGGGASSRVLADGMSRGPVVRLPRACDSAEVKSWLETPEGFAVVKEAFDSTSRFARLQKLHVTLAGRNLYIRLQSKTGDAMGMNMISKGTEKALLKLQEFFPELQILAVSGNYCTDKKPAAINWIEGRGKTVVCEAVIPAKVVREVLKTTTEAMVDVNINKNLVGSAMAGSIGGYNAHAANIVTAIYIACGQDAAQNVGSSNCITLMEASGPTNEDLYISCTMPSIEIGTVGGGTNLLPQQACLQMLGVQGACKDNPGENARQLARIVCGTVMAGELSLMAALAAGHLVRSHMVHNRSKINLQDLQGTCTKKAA
Method in brief: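 Enzyme solubilized from fresh microsomes and purified through the second ammonium sulfate precipitation. It was diluted in 100 mM phosphate, pH 7.2, to give 50 000–60 000 dpm per 100 μL in control. Assay mix (0.8 mL): phosphate pH 7.2 100 mM, MgCl2 3 mM, NADP 3 mM, glucose 6-phosphate 10 mM, G6PDH 3 units, glutathione 50 mM, [14C]HMG-CoA 0.2 mM. Compounds were added as dihydroxy acid Na salts at multiple concentrations. Incubation ran 40 min at 37 °C, stopped with HCl, then lactonized. [14C]mevalonolactone was separated on Bio-Rex 5 and counted. IC50 came from a least-squares line of % inhibition vs concentration.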

[2] = molecular target: T2, 3-hydroxy-3-methylglutaryl-coenzyme A reductase (Rattus norvegicus) (UniProt P51639); experiment: Relative potency to inhibit solubilized, partially purified rat liver HMG-CoA reductase compared with that of compactin.
T2 sequence (whole entry): T1 sequence (P51639 whole entry)

Row | Structure (SMILES) | IC50 [1] [nM] | Relative potency [2]
1 | O=C1C[C@H](O)CC(CCc2c(Cl)cc(Cl)cc2Oc2ccccc2)O1 (some centres not stated) | 330 | 4.5
2 | O=C1C[C@H](O)CC(CCc2c(Cl)cc(Cl)cc2OCc2ccc(C(F)(F)F)cc2)O1 (some centres not stated) | 13000 | 0.16
3 | O=C1C[C@H](O)C[C@@H](/C=C/c2c(Cl)cc(Cl)cc2OCc2cccs2)O1 | 600 | 3
4 | O=C1C[C@H](O)C[C@@H](/C=C/c2c(Cl)cc(Cl)cc2OCc2cccnc2)O1 | 3400 | 0.6
5 | O=C1C[C@H](O)C[C@@H](/C=C/c2c(Cl)cc(Cl)cc2OCc2cccc3ccccc23)O1 | 4400 | 0.4
6 | O=C1C[C@H](O)C[C@@H](/C=C/c2c(Cl)cc(Cl)cc2OCCc2ccccc2)O1 | 480 | 5
7 | O=C1C[C@H](O)C[C@@H](/C=C/c2c(Cl)cc(Cl)cc2OCc2ccc(F)cc2)O1 | 200 | 7.5
8 | O=C1C[C@H](O)C[C@@H](CCc2c(Cl)cc(Cl)cc2OCc2ccccc2)O1 (stereo in doubt; 8a(-)) [listing 1 of 2 here] | 5200 | 
9 | O=C1C[C@H](O)C[C@@H](/C=C/c2c(Cl)cc(Cl)cc2OCc2ccc(F)cc2F)O1 | 200 | 7.5
10 | O=C1C[C@H](O)C[C@@H](/C=C/c2c(Cl)cc(Cl)cc2OCCCc2ccccc2)O1 | 1450 | 1.6
11 | O=C1C[C@H](O)C[C@@H](/C=C/c2cccc(Cl)c2Cl)O1 | 64400 | 0.017
12 | O=C1C[C@H](O)C[C@@H](/C=C/c2c(Cl)cc(Cl)cc2OCc2ccco2)O1 | 600 | 3
13 | O=C1C[C@H](O)C[C@@H](/C=C/c2c(Cl)cc(Cl)cc2OCc2cccc(F)c2)O1 | 580 | 3.4
14 | O=C1C[C@H](O)C[C@@H](/C=C/c2c(Cl)cc(Cl)cc2OCc2ccccc2F)O1 | 510 | 5.9
15 | Cc1ccc(/C=C/[C@@H]2C[C@@H](O)CC(=O)O2)c(C)c1 | 29900 | 
16 | O=C1C[C@H](O)C[C@@H](CCc2c(Cl)cc(Cl)cc2OCc2ccccc2)O1 (racemic) [listing 1 of 2 here] |  | 12
17 | O=C1C[C@H](O)C[C@@H](/C=C/c2c(Cl)cc(Cl)cc2OCc2c(F)c(F)c(F)c(F)c2F)O1 | 700 | 2.3
18 | O=C1C[C@H](O)C[C@@H](CCc2c(Cl)cc(Cl)cc2OCc2ccc(F)cc2)O1 (stereo in doubt; 66) [listing 1 of 2 here] | 76 | 
19 | O=C1C[C@H](O)C[C@@H](CCc2c(Cl)cc(Cl)cc2COc2ccccc2)O1 | 390 | 6
20 | O=C1C[C@H](O)C[C@@H](/C=C/c2c(Cl)cc(Cl)cc2OC(c2ccccc2)c2ccccc2)O1 | 6300 | 0.7
21 | N#Cc1ccc(COc2cc(Cl)cc(Cl)c2/C=C/[C@@H]2C[C@@H](O)CC(=O)O2)cc1 | 2000 | 1.25

Row | Structure (SMILES) | IC50 [1] [nM] | Relative potency [2]
22 | O=C1C[C@H](O)C[C@@H](/C=C/c2c(Cl)cc(OCc3ccc(F)cc3)cc2Cl)O1 | 670 | 2.7
23 | O=C1C[C@H](O)C[C@@H](CCc2c(Cl)cc(Cl)cc2OCc2ccccc2)O1 (stereo in doubt; 8a(+)) [listing 1 of 2 here] |  | 19.1
24 | O=C1C[C@H](O)C[C@@H](/C=C/c2c(Cl)cc(Cl)cc2OCc2ccccc2)O1 (racemic) | 430 | 3.5
25 | O=C1C[C@H](O)CC(CCc2c(Cl)cc(Cl)cc2OCC2CCCCC2)O1 (some centres not stated) | 750 | 4.4
26 | O=C1C[C@H](O)C[C@@H](/C=C/c2c(Cl)cc(Cl)cc2OCc2ccc[n+]([O-])c2)O1 | 122000 | 0.016
27 | COCCOCOc1cc(Cl)cc(Cl)c1/C=C/[C@@H]1C[C@@H](O)CC(=O)O1 | 11000 | 0.4
28 | O=C1C[C@H](O)C[C@@H](/C=C/c2c(Cl)cc(Cl)cc2OCc2ccncc2)O1 | 3700 | 0.6
29 | O=C1C[C@H](O)C[C@@H](/C=C/c2ccc(Cl)cc2Cl)O1 |  | 0.08
30 | CCCCCOc1cc(Cl)cc(Cl)c1/C=C/[C@@H]1C[C@@H](O)CC(=O)O1 | 1000 | 2.4
31 | O=C1C[C@H](O)C[C@@H](/C=C/c2c(Cl)cc(Cl)cc2OCc2ccc(Cl)cc2)O1 | 2500 | 1.7
32 | Cc1ccc(COc2cc(Cl)cc(Cl)c2/C=C/[C@@H]2C[C@@H](O)CC(=O)O2)cc1 | 4900 | 0.3
33 | O=C1C[C@H](O)C[C@@H](/C=C/c2c(Cl)cc(Cl)cc2OCc2cc[n+]([O-])cc2)O1 | 117000 | 0.016
34 | O=C1C[C@H](O)CC(CCc2c(O)cc(Cl)cc2Cl)O1 (some centres not stated) | 7900 | 0.2
35 | Cc1cc(OCc2ccccc2)cc(C)c1/C=C/[C@@H]1C[C@@H](O)CC(=O)O1 | 620 | 3.7
36 | C=CCOc1cc(Cl)cc(Cl)c1/C=C/[C@@H]1C[C@@H](O)CC(=O)O1 | 760 | 3.2
37 | COc1ccc(COc2cc(Cl)cc(Cl)c2/C=C/[C@@H]2C[C@@H](O)CC(=O)O2)cc1 | 2600 | 0.8
38 | O=C1C[C@H](O)C[C@@H](/C=C/c2ccccc2-c2ccccc2)O1 | 3000 | 0.63
39 | O=C1C[C@H](O)C[C@@H](/C=C/c2ccccc2Cl)O1 | 7400 | 0.15
40 | O=C1C[C@H](O)C[C@@H](/C=C/c2ccc(-c3ccccc3)cc2)O1 | 55000 | 
41 | O=C1C[C@H](O)C[C@@H](CCc2c(Cl)cc(Cl)cc2OCc2ccccc2)O1 (stereo in doubt; 8a(-)) [listing 2 of 2 here] |  | 0.25
42 | O=C1C[C@H](O)C[C@@H](/C=C/c2c(Cl)cc(Cl)cc2OCCC23CC4CC(CC(C4)C2)C3)O1 | 3000 | 0.7

Row | Structure (SMILES) | IC50 [1] [nM] | Relative potency [2]
43 | O=C1C[C@H](O)C[C@@H](/C=C/c2c(Cl)cc(Cl)cc2OC/C=C/c2ccccc2)O1 | 1900 | 1.1
44 | O=C1C[C@H](O)C[C@@H](/C=C/c2ccccc2)O1 | 284000 | 0.004
45 | O=C1C[C@H](O)C[C@@H](/C=C/c2c(Cl)cccc2Cl)O1 | 7900 | 0.14
46 | O=C1C[C@H](O)C[C@@H](/C=C/c2c(Cl)cc(OCc3ccccc3)cc2Cl)O1 | 450 | 4
47 | O=C1C[C@H](O)C[C@@H](/C=C/c2ccc(OCc3ccc(F)cc3)c(Cl)c2Cl)O1 | 17000 | 0.12
48 | O=C1C[C@H](O)C[C@@H](CCc2c(Cl)cc(Cl)cc2OCc2ccccc2)O1 (racemic) [listing 2 of 2 here] | 200 | 
49 | O=C1C[C@H](O)C[C@@H](/C=C/c2c(Cl)cc(Cl)cc2OCc2ccccn2)O1 | 1200 | 1.8
50 | O=C1C[C@H](O)C[C@@H](CCc2c(Cl)cc(Cl)cc2OCc2ccc(F)cc2)O1 (stereo in doubt; 66) [listing 2 of 2 here] |  | 38
51 | O=C1C[C@H](O)C[C@@H](CCc2c(Cl)cc(Cl)cc2OCc2ccccc2)O1 (stereo in doubt; 8a(+)) [listing 2 of 2 here] | 68 | 
52 | O=C1C[C@H](O)CC(CCc2c(Cl)cc(Cl)cc2OCc2cccc(F)c2)O1 (some centres not stated) | 210 | 8
53 | O=C1C[C@H](O)C[C@@H](CCc2c(Cl)cc(Cl)cc2OCc2ccc(F)cc2)O1 (stereo in doubt; 66(+)) [listing 1 of 2 here] | 50 | 
54 | O=C1C[C@H](O)C[C@@H](/C=C/c2ccc(Cl)c(Cl)c2)O1 | 35000 | 
55 | CSCOc1cc(Cl)cc(Cl)c1/C=C/[C@@H]1C[C@@H](O)CC(=O)O1 | 760 | 2.1
56 | O=C1C[C@H](O)C[C@@H](/C=C/c2c(Cl)cc(Cl)cc2Oc2ccccc2)O1 | 1100 | 1.4
57 | O=C1C[C@H](O)C[C@@H](/C=C/c2c(Cl)cc(Cl)cc2OCCOc2ccc(Cl)cc2)O1 | 1000 | 3.3
58 | CC(CCOc1cc(Cl)cc(Cl)c1/C=C/[C@@H]1C[C@@H](O)CC(=O)O1)CC(C)(C)C (some centres not stated) | 38000 | 0.09
59 | CCCCCOc1c(Cl)cc(Cl)cc1/C=C/[C@@H]1C[C@@H](O)CC(=O)O1 | 13000 | 
60 | O=C1C[C@H](O)CC(CCc2c(Cl)cc(Cl)cc2OCc2ccccc2F)O1 (some centres not stated) | 150 | 10
61 | O=C1C[C@H](O)C[C@@H](CCc2c(Cl)cc(Cl)cc2OCc2ccc(F)cc2)O1 (stereo in doubt; 66(+)) [listing 2 of 2 here] |  | 58
